This is an account of results in ChEMBL document CHEMBL3769325, “Exploration of 2-benzylbenzimidazole scaffold as novel inhibitor of NF-κB” (Bioorg Med Chem, 2016).

The term inhibition denotes the drop in the measured response relative to a control, in per cent. A lower inhibition goes with a response near the control. The IC50 is the concentration that inhibits the measured activity by half.

Molecules are shown by their SMILES.

One assay has as its system RAW264.7. The assay can be described thus: Inhibition of LPS induced NF-kappa-B transcriptional activity in mouse RAW264.7 cells at 30 uM after 20 hrs by SEAP reporter assay. The class given is cell-based. The method in brief:
(§1)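 RAW 264.7 cells stably transfected with an NF-κB-driven SEAP reporter, stimulated with LPS. Culture supernatants were heated to 65 °C for 5 min, then reacted in the dark with 4-methylumbelliferyl phosphate (500). SEAP activity was read as RFU at ex 360/em 450 nm. Results are given as IC50 or as % inhibition at 30, from three independent experiments, each averaged from triplicates.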
Background: In a reporter assay the amount or activity of a reporter protein is the signal.

Assay [1] is described as follows: Inhibition of LPS induced NF-kappa-B transcriptional activity in mouse RAW264.7 cells after 20 hrs by SEAP reporter assay. Format: cell-based. The conditions noted are these: RAW264.7, 20 h. The method, boiled down:
as §1

As for `Oc1ccc(Cc2nc3ccccc3[nH]2)cc1O`, in the assay on RAW264.7, the inhibition worked out at 75%. In assay [1], the IC50 was found to be 6 µM. `COc1ccc(Cc2nc3cc(OC)ccc3[nH]2)cc1` gave an inhibition with RAW264.7 of 61%. For the same molecule, the half-inhibitory concentration (IC50) in assay [1] was more than 30 µM. In turn, `COc1ccccc1Cc1nc2ccccc2[nH]1` registered an inhibition with RAW264.7 of 85%. In assay [1], this molecule displayed an IC50 of 2.4 µM. With `Clc1cccc(Cc2nc3ccccc3[nH]2)c1`, the inhibition with RAW264.7 was 66%. Besides, inhibition in assay [1] was half-maximal at 10 µM (IC50). For `COc1ccc(Cc2nc3ccccc3[nH]2)cc1`, the inhibition in the assay on RAW264.7 stood at 90%. In assay [1], this molecule yielded a 50% inhibitory concentration (IC50) of 1.7 µM. In the assay on RAW264.7, `COc1ccc2[nH]c(Cc3ccccc3)nc2c1` returned an inhibition of 45%. Further, the IC50 in assay [1] came out at 18 µM.

The molecule `CS(=O)(=O)c1ccc(Cc2nc3ccccc3[nH]2)cc1` returned an inhibition with RAW264.7 of 43%. The midpoint of inhibition in assay [1], the IC50, lay at 28 µM. Consider `Nc1ccc(Cc2nc3ccccc3[nH]2)cc1`, for which the inhibition with RAW264.7 amounted to 40%. This molecule also yielded a half-maximal inhibitory concentration (IC50) in assay [1] of more than 30 µM. For `Clc1ccc2[nH]c(Cc3ccccc3)nc2c1` the same measures were 31% and more than 30 µM.

In turn, `COc1ccc(Cc2nc3ccccc3o2)cc1` gave an inhibition in the assay with RAW264.7 of 42%. The molecule also displayed a half-inhibitory concentration (IC50) in assay [1] of more than 30 µM. Turning to `Clc1ccc(Cc2nc3ccccc3[nH]2)cc1Cl`, the inhibition in the assay with RAW264.7 amounted to 63%. The same molecule showed an IC50 in assay [1] of 15 µM.

Take `Clc1ccccc1Cc1nc2ccccc2[nH]1`: in the assay with RAW264.7, the inhibition was determined as 33%. The IC50 in assay [1] is more than 30 µM.

In the assay on RAW264.7, `COc1ccc(Cc2nc3cc(Cl)ccc3[nH]2)cc1` showed an inhibition of 66%. In assay [1], this molecule had an IC50 of 10 µM. As to `Clc1ccc(Cc2nc3cc(Cl)ccc3[nH]2)cc1`, the inhibition in the assay with RAW264.7 came to 76%. It took 5 µM to reach half-maximal inhibition in assay [1] (IC50).

`Clc1ccc(-c2nc3ccccc3[nH]2)cc1` gave an inhibition in the assay on RAW264.7 of 12%. Besides, the IC50 in assay [1] was more than 30 µM. The molecule `COc1ccc(Cc2nc3ccccc3[nH]2)cc1OC` returned an inhibition with RAW264.7 of 32%. Moreover, in assay [1], the IC50 was more than 30 µM.

For the molecule `COc1ccc(CCc2nc3ccccc3[nH]2)cc1`, the inhibition in the assay with RAW264.7 stood at 50%. Further, in assay [1], the half-inhibitory concentration (IC50) is more than 30 µM. On to `Cc1ccc(Cc2nc3ccccc3[nH]2)cc1`, for which the inhibition in the assay on RAW264.7 came out at 60%. Moreover, the half-inhibitory concentration (IC50) in assay [1] was determined as 19 µM.

`Clc1ccc(Cc2nc3ccccc3[nH]2)cc1` had an inhibition in the assay with RAW264.7 of 85%. This molecule also came in with a 50% inhibitory concentration (IC50) in assay [1] of 2.4 µM. For `c1ccc(-c2nc3ccccc3[nH]2)cc1` the same measures were 22% and more than 30 µM. For the molecule `c1ccc(Cc2nc3ccccc3[nH]2)cc1` [BENDAZOL], the inhibition in the assay on RAW264.7 was 43%. For the same molecule, in assay [1], half-maximal inhibition (IC50) required 18.4 µM. For `COc1ccc(Cc2nc3ccccc3s2)cc1` the same measures were 67% and 9 µM. Molecule `COc1ccc(-c2nc3ccccc3[nH]2)cc1` returned an inhibition in the assay on RAW264.7 of 22%. The IC50 in assay [1] was more than 30 µM.

`Oc1ccc(Cc2nc3ccccc3[nH]2)cc1` showed an inhibition with RAW264.7 of 75%. Further, the half-maximal inhibitory concentration (IC50) in assay [1] was found to be 6 µM. `O=[N+]([O-])c1ccc(Cc2nc3ccccc3[nH]2)cc1` gave an inhibition in the assay with RAW264.7 of 64%. The same molecule came in with an IC50 in assay [1] of 12 µM.

Molecule `COc1cc(Cc2nc3ccccc3[nH]2)cc(OC)c1OC` returned an inhibition with RAW264.7 of 32%. In assay [1], this molecule yielded an IC50 of more than 30 µM. In the assay on RAW264.7, `FC(F)(F)c1ccc(Cc2nc3ccccc3[nH]2)cc1` had an inhibition of 55%. Further, 16.4 µM corresponded to half-maximal inhibition in assay [1] (IC50). With `c1ccc(Cc2nc3ccccc3o2)cc1`, in the assay with RAW264.7, the inhibition is 33%. The same molecule came in with an IC50 in assay [1] of more than 30 µM. `CC(C)CCOc1cccc(O)c1C(=O)/C=C/c1ccc(O)cc1` registered a half-inhibitory concentration (IC50) in assay [1] of 10 µM. This lies in the double-digit micromolar range.
